Reference: ChEMBL document CHEMBL2321837, “Discovery of novel inhibitors targeting the Mycobacterium tuberculosis O-acetylserine sulfhydrylase (CysK1) using virtual high-throughput screening” (Bioorg Med Chem Lett, 2013)
Converted amounts (≈) assume the structure as drawn.

Assays:
[1] = Cytotoxicity against HEK293T cells assessed as growth inhibition at 50 uM by MTT assay relative to control; format: cell-based, HEK-293T; conditions: human, read-out: GI
[2] = Cytotoxicity against HEK293T cells assessed as growth inhibition at 25 uM by MTT assay relative to control; format: cell-based, HEK-293T; conditions: human, read-out: GI
[3] = test system: Mycobacterium tuberculosis; experiment: Antimycobacterial activity against Mycobacterium tuberculosis H37Rv ATCC 27294 assessed as growth inhibition by NCCLS agar dilution method; format: functional
Method in brief: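 M. tuberculosis H37Rv (ATCC27294) agar dilution, compounds 50 to 0.78 µg/mL in duplicates. MIC taken as lowest concentration completely inhibiting growth; isoniazid and ethambutol as reference compounds.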

[4] = biological target: O-acetylserine sulfhydrylase (Mycobacterium tuberculosis) (UniProt P9WP55); experiment: Inhibition of Mycobacterium tuberculosis CysK1 using O-acetyl-L-serine as substrate assessed as L-cycteine formation at 100 uM after 5 mins by spectrophotometric analysis relative to control
Method in brief: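 Single-point screen of compounds at 100 µM. Assay mix (MOPS pH 7.0, O-acetyl-L-serine, CysK1) was preincubated 5 min at room temperature, then started with 1 mM sodium sulphide for 20 min. It was stopped with trichloroacetic acid (final 16.6%), then acid-ninhydrin reagent was added and heated at 96 °C for 10 min. After 1:1 ethanol dilution, OD was read at 560 nm; triplicates. Controls were DFSI tetrapeptide (100 µM, 100% inhibition) and no inhibitor (0%).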

[5] = biological target: T1, O-acetylserine sulfhydrylase (Mycobacterium tuberculosis, UniProt P9WP55); experiment: Inhibition of Mycobacterium tuberculosis CysK1 using O-acetyl-L-serine as substrate assessed as L-cycteine formation after 5 mins by spectrophotometric analysis
Method in brief: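 Dose–response: serial 1:3 dilutions prepared in 50% DMSO (final DMSO 5%). Final mix was 100 mM MOPS pH 7.0, 2 mM O-acetyl-L-serine, […] CysK1, preincubated 5 min at room temperature. The reaction was started with sodium sulphide (final 1 mM). Aliquots taken at time intervals were assayed for L-cysteine by acid-ninhydrin. Specific activity vs concentration was fitted to a sigmoid for IC50.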

[6] = biological target: T1, O-acetylserine sulfhydrylase; experiment: Competitive inhibition of Mycobacterium tuberculosis CysK1
Method in brief: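 Purified CysK1 preincubated 5 min at room temperature with 1:3 serial compound dilutions in 100 mM MOPS pH 7.0 and 2 mM O-acetyl-L-serine, 5% DMSO final. Reaction started with sodium sulphide (1 mM final); aliquots were taken at time intervals. L-cysteine was measured by acid-ninhydrin (96 °C, 10 min) at 560 nm. IC50 came from sigmoid fits of specific activity.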

SMILES | inhibition at 50 µM [1] | inhibition at 25 µM [2] | MIC [3] | inhibition [4] | IC50 [5] | Ki [6]
O=C1N=C2SC([N+](=O)[O-])=CN2C2=NC(=S)NC(c3ccc(F)cc3)C12 (stereo not drawn) | 43.4% | 30.6% | 16.6 µM (≈ 6.26 µg/mL) | 60% | – | –
O=C1N=C2C(C(=O)N=C3SC([N+](=O)[O-])=CN32)C(c2c(Cl)cccc2Cl)N1 (stereo not drawn) | 0% | 0% | 121 µM (≈ 50 µg/mL) | 57.8% | – | –
O=C1N=C2SC([N+](=O)[O-])=CN2C2=NC(=S)NC(c3ccccc3[N+](=O)[O-])C12 (stereo not drawn) | 8.7% | 1% | 30.9 µM (≈ 12.5 µg/mL) | 11.3% | 30.3 µM | –
CC[C@@H](CO)NCCN[C@@H](CC)CO [ETHAMBUTOL] | – | – | 4.71 µM (≈ 0.962 µg/mL) | – | – | –
O=C1N=C2SC([N+](=O)[O-])=CN2C2=NC(=S)NC(c3cccc(Br)c3)C12 (stereo not drawn) | 13.5% | 6% | 7.1 µM (≈ 3.11 µg/mL) | 39.9% | – | –
CC[C@H](C)[C@H](NC(=O)[C@H](CO)NC(=O)[C@H](Cc1ccccc1)NC(=O)[C@@H](N)CC(=O)O)C(=O)O | – | – | – | – | 7.4 µM | 5 µM
CN(C)c1ccc(C2NC(=S)N=C3C2C(=O)N=C2SC([N+](=O)[O-])=CN23)cc1 (stereo not drawn) | 26.8% | 8% | 15.5 µM (≈ 6.24 µg/mL) | 100% | – | –
O=C1N=C2SC([N+](=O)[O-])=CN2C2=NC(=S)NC(c3ccccc3O)C12 (stereo not drawn) | 12% | 0.1% | 33.3 µM (≈ 12.5 µg/mL) | 68.8% | – | –
COc1cc(C2NC(=O)N=C3C2C(=O)N=C2SC([N+](=O)[O-])=CN23)ccc1O (stereo not drawn) | 0% | 0% | 128 µM (≈ 50 µg/mL) | 90.5% | – | –
COc1ccc(C2NC(=S)N=C3C2C(=O)N=C2SC([N+](=O)[O-])=CN23)cc1 (stereo not drawn) | 14.6% | 0.2% | 32.1 µM (≈ 12.5 µg/mL) | 9.1% | 22.7 µM | –
O=C1N=C2C(C(=O)N=C3SC([N+](=O)[O-])=CN32)C(c2cccc(Br)c2)N1 (stereo not drawn) | 2.8% | 0% | 14.8 µM (≈ 6.25 µg/mL) | 60.1% | – | –
Cc1ccccc1C1NC(=S)N=C2C1C(=O)N=C1SC([N+](=O)[O-])=CN12 (stereo not drawn) | 18.8% | 3.6% | 33.5 µM (≈ 12.5 µg/mL) | 15.9% | 17.7 µM | –
O=C1N=C2C(C(=O)N=C3SC([N+](=O)[O-])=CN32)C(c2ccccc2[N+](=O)[O-])N1 (stereo not drawn) | 0% | 0% | 129 µM (≈ 50 µg/mL) | 93% | – | –
O=C1N=C2SC([N+](=O)[O-])=CN2C2=NC(=S)NC(c3ccccc3)C12 (stereo not drawn) | 25.3% | 0% | 69.6 µM (≈ 25 µg/mL) | 90.4% | – | –
Cc1ccccc1C1NC(=O)N=C2C1C(=O)N=C1SC([N+](=O)[O-])=CN12 (stereo not drawn) | 20.4% | 6% | 70 µM (≈ 25 µg/mL) | 103% | – | –
O=C1N=C2SC([N+](=O)[O-])=CN2C2=NC(=S)NC(c3c(Cl)cccc3Cl)C12 (stereo not drawn) | 30.7% | 21.3% | 58.4 µM (≈ 25 µg/mL) | 113% | – | –
O=C1N=C2C(C(=O)N=C3SC([N+](=O)[O-])=CN32)C(c2ccc(Cl)cc2)N1 (stereo not drawn) | 0% | 0% | 66.2 µM (≈ 25 µg/mL) | 80% | – | –

SMILES | inhibition at 50 µM [1] | inhibition at 25 µM [2] | MIC [3] | inhibition [4] | IC50 [5] | Ki [6]
O=C1N=C2C(C(=O)N=C3SC([N+](=O)[O-])=CN32)C(c2ccccc2)N1 (stereo not drawn) | 3.8% | 1.6% | > 146 µM | 84.1% | – | –
Cc1ccc(C2NC(=S)N=C3C2C(=O)N=C2SC([N+](=O)[O-])=CN23)cc1 (stereo not drawn) | 14.7% | 0% | 67 µM (≈ 25 µg/mL) | 106% | – | –
COc1ccc(C2NC(=O)N=C3C2C(=O)N=C2SC([N+](=O)[O-])=CN23)cc1 (stereo not drawn) | 7.3% | 0% | 134 µM (≈ 50 µg/mL) | 93.9% | – | –
O=C1N=C2SC([N+](=O)[O-])=CN2C2=NC(=S)NC(c3ccc([N+](=O)[O-])cc3)C12 (stereo not drawn) | 6.6% | 1.64% | 61.8 µM (≈ 25 µg/mL) | 70.6% | – | –
O=C1N=C2SC([N+](=O)[O-])=CN2C2=NC(=S)NC(c3ccc(Br)cc3)C12 (stereo not drawn) | 6.5% | 2.5% | 28.5 µM (≈ 12.5 µg/mL) | 65.6% | – | –
O=C1N=C2C(C(=O)N=C3SC([N+](=O)[O-])=CN32)C(c2ccccc2O)N1 (stereo not drawn) | 0% | 0% | 69.6 µM (≈ 25 µg/mL) | 107% | – | –
CN(C)c1ccc(C2NC(=O)N=C3C2C(=O)N=C2SC([N+](=O)[O-])=CN23)cc1 (stereo not drawn) | 4.9% | 0% | 32.4 µM (≈ 12.5 µg/mL) | 92.7% | – | –
O=C1N=C2SC([N+](=O)[O-])=CN2C2=NC(=S)NC(c3ccccc3C(F)(F)F)C12 (stereo not drawn) | 52.2% | 27.7% | 7.3 µM (≈ 3.12 µg/mL) | 89.4% | – | –
COc1cc(C2NC(=S)N=C3C2C(=O)N=C2SC([N+](=O)[O-])=CN23)ccc1O (stereo not drawn) | 1.35% | 0% | 123 µM (≈ 50 µg/mL) | 89.2% | – | –
O=C1N=C2SC([N+](=O)[O-])=CN2C2=NC(=S)NC(c3ccc(Cl)cc3)C12 (stereo not drawn) | 14.6% | 7.4% | 15.9 µM (≈ 6.26 µg/mL) | 102% | – | –
O=C1N=C2C(C(=O)N=C3SC([N+](=O)[O-])=CN32)C(c2ccc(F)cc2)N1 (stereo not drawn) | 10.7% | 5.4% | 17.3 µM (≈ 6.25 µg/mL) | 100% | – | –
NNC(=O)c1ccncc1 [ISONIAZID] | – | – | 0.72 µM (≈ 0.0987 µg/mL) | – | – | –
O=C1N=C2C(C(=O)N=C3SC([N+](=O)[O-])=CN32)C(c2ccc([N+](=O)[O-])cc2)N1 (stereo not drawn) | 9.4% | 2.6% | 129 µM (≈ 50 µg/mL) | 54.7% | – | –
Cc1ccc(C2NC(=O)N=C3C2C(=O)N=C2SC([N+](=O)[O-])=CN23)cc1 (stereo not drawn) | 0% | 0% | 70 µM (≈ 25 µg/mL) | 57.7% | – | –
O=C1N=C2C(C(=O)N=C3SC([N+](=O)[O-])=CN32)C(c2ccc(Br)cc2)N1 (stereo not drawn) | 11.2% | 6.1% | 29.6 µM (≈ 12.5 µg/mL) | 89.1% | – | –
O=C1N=C2C(C(=O)N=C3SC([N+](=O)[O-])=CN32)C(c2ccccc2C(F)(F)F)N1 (stereo not drawn) | 13.1% | 5.7% | 7.6 µM (≈ 3.13 µg/mL) | 13.8% | 17.7 µM | –
